# Results: the RNAGym collection of RNA variant scans (doi:10.1126/science.aae0568)
# Variants at the floor of the assay were thinned out.
# B1: tRNA (parent)
# chain: GUUCCGUUGGCGUAAUGGUAACGCGUCUCCCUCCUAAGGAGAAGACUGCGGGUUCGAGUCCCGUACGGAACG
# Variants of: B1
# Test: yeast fitness relative to wild type (ratio to wild type); higher = fitter; tRNA-Arg(CCU), competitive growth, 37 C, YPD
# Method in brief: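 Changes in genotype frequencies gave Darwinian fitness relative to wild type. Frequencies were read by 100-nucleotide paired-end sequencing of gene amplicons before and after pooled Saccharomyces cerevisiae strains, carrying tRNA-Arg(CCU) gene variants at the native locus, were competed in YPD at 37°C for 24 hours in six replicates. A genotype was kept only with ≥ 100 starting reads, and estimates < 0.5 were set to 0.5.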
row,Variant,yeast fitness
1,U8C C30G C31G G48A,≤ 0.5
2,U8C C27U U35A U59C,≤ 0.5
3,U8C G23C C29G A43U G50A A65C,≤ 0.5
4,U8C G25A C29G C31A C62U,≤ 0.5
5,U8C A42U U53A,≤ 0.5
6,U8C C27U G48A C49U,0.686
7,U8C C11A G25C C29U A65C A70U,≤ 0.5
8,U8C C27U C66U A69U,≤ 0.5
9,U8C C22U C31U,0.54
10,U8C G44C C46A,0.769
11,U8C C24A C46G G52C U59A,≤ 0.5
12,U8A U32C,0.648
13,U8C A21C C30U G52A,≤ 0.5
14,U8C A42G,0.995
15,U8C C22A A36C G63C G67A,≤ 0.5
16,U8C G17C C22U C34A,≤ 0.5
17,U8A U28G,0.661
18,U8A U64G,0.554
19,U8C G68U A69C,≤ 0.5
20,U8C G9A U13C A20C,0.541
21,U8C C30A C46G U54A U64A G68A,≤ 0.5
22,U8C C31G G48A U54C,≤ 0.5
23,U8A U28A C33A A36U A57G,≤ 0.5
24,U8C A21U A69U,0.527

row,Variant,yeast fitness
1,U8C C49U,0.903
2,U8C C49A,0.704
3,U8C G18C A21C G63A,0.587
4,U8C A14G C27U U32A,≤ 0.5
5,U8C C34U C55A C62U,0.619
6,U8C G17A C34U C55G,≤ 0.5
7,U8C G44C G48A G51A,0.674
8,U8C C29U G38C A40C,≤ 0.5
9,U8C A14U C49A,≤ 0.5
10,U8C G10A A40G G67A,0.593
11,U8C A15U,0.849
12,U8C A40C A65C G68C,≤ 0.5
13,U8C U13A,0.809
14,U8C G10A G23C C33U,0.611
15,U8C C30U A57G,0.533
16,U8C G23A A57C,0.661
17,U8C C34A A45C,≤ 0.5
18,U8C C46A C62U,0.774
19,U8C C31U G48C C55A C60G A69G,≤ 0.5
20,U8C A14C G50A A57C,≤ 0.5
21,U8C C22G,0.935
22,U8C G25C G38A G58A C60U,≤ 0.5
23,U8C C27G C30G C46U C49G,≤ 0.5
24,U8C G12C G63C,0.577

row,Variant,yeast fitness
1,U8C C31U C49U,0.689
2,U8C A20C C22A C24U,≤ 0.5
3,U8C G23A C34A A42U C46A C55G A65G,≤ 0.5
4,U8C C27U C31A G68A,≤ 0.5
5,U8C G10A C22G,≤ 0.5
6,U8C G9A A20C,0.772
7,U8C G18C C33U,≤ 0.5
8,U8A U35G,≤ 0.5
9,U8C G9A C34U G39C,≤ 0.5
10,U8C C24G G38C A57U,≤ 0.5
11,U8C A42U A43G,0.507
12,U8C C30G U53C C60A C61A C66G,≤ 0.5
13,U8C A37G G38C G51A,≤ 0.5
14,U8C C27G A57C,0.586
15,U8C A37G G39C,≤ 0.5
16,U8C A36U G38A A45U C49U C61G,≤ 0.5
17,U8C G9C,0.695
18,U8C G9A,0.894
19,U8C G18A C27G C34A U47A,≤ 0.5
20,U8C C22A C33G G39C C46U G52A C66U,≤ 0.5
21,U8C G18C C33U A65C A69C,0.549
22,U8C A21U C27G C29U U32C,≤ 0.5
23,U8C C27G A42C C62G,≤ 0.5
24,U8C C22A C33G G39C C46U,≤ 0.5

row,Variant,yeast fitness
1,U8C G23C U26C C29G A45U,≤ 0.5
2,U8C A42G C61U,0.526
3,U8C G9A G17C G56C,0.532
4,U8C C29A C34G A36G A40C U47A,≤ 0.5
5,U8A U32A G52A G56C,≤ 0.5
6,U8C A21G C46U C62U,0.699
7,U8C C27U A70G,0.738
8,U8C C11A A15C C49U A57G C61U,≤ 0.5
9,U8C C27U C31A G56A,≤ 0.5
10,U8A U26A C29A A65C,0.761
11,U8C C29U A43G C66U,≤ 0.5
12,U8C A14C C31U,≤ 0.5
13,U8C C31U C49U U54C,≤ 0.5
14,U8C C27G A57C A70U,≤ 0.5
15,U8C C11U A36U,≤ 0.5
16,U8C C11U U16G A21C C31G G39A G56C,≤ 0.5
17,U8C C24G,0.576
18,U8C C24U,0.945
19,U8C G12A A40C A69C,0.56
20,U8A U28C C61A G67C,≤ 0.5
21,U8C G58A,1.02
22,U8C G58C,0.919
23,U8C G25C C31U,0.696
24,U8C A65U,0.957

row,Variant,yeast fitness
1,U8C A45C A69U,0.765
2,U8C C27U A36C G39C G48C G63U A70U,≤ 0.5
3,U8C G18A U35C U47C G50C,≤ 0.5
4,U8C G10C,0.639
5,U8C G10C A21U G23C G56A C61A A65G,≤ 0.5
6,U8C A37G G38C,≤ 0.5
7,U8C A14U C30A,≤ 0.5
8,U8A U26G U35C G63A A70G,≤ 0.5
9,U8A U47G G56A,≤ 0.5
10,U8C C27U C62G,≤ 0.5
11,U8C C22G U28A C33G A57C,≤ 0.5
12,U8C C30G C49A G67A G68A,≤ 0.5
13,U8C C11G A69U,≤ 0.5
14,U8C A14G,0.934
15,U8C A14C,0.66
16,U8C G10A C29G G56C,≤ 0.5
17,U8C C24G G38C,≤ 0.5
18,U8A U35A A36G A57C,≤ 0.5
19,U8C G12A A21U A70U,≤ 0.5
20,U8C C24G C27U C55A,≤ 0.5
21,U8C U13A G67U,0.626
22,U8C G17A A40U G48A,≤ 0.5
23,U8C C29A C34G A36G A40C U47A C62G G68A,0.537
24,U8C G56U,0.755

row,Variant,yeast fitness
1,U8C G56A,1.06
2,U8C C30U A37G,≤ 0.5
3,U8C A36C G67C,≤ 0.5
4,U8C G23A C29U A45U,0.632
5,U8C A15G C61U,0.628
6,U8C C55A C61G,≤ 0.5
7,U8C U13A C24U C29G C33A U47A C55U A65C,0.787
8,U8C A14C C30G,≤ 0.5
9,U8A U26C G39C A43G,≤ 0.5
10,U8C A37C G51A,≤ 0.5
11,U8C C27A A36U A37U,≤ 0.5
12,U8C C11A A42G A43U C46U C62U,≤ 0.5
13,U8C C30A G39A U47A G63C,≤ 0.5
14,U8C A36G G44A C46U,0.674
15,U8C G10A U16A A65G,0.605
16,U8C A21G C33U A36G A43U A65U A70G,≤ 0.5
17,U8C A45U,0.923
18,U8C A15U G25A C34G U54A,≤ 0.5
19,U8C G48C,0.843
20,U8C C22A C33G G39C U54C,≤ 0.5
21,U8C G12A G25A,0.734
22,U8C G9A G10A G23C C29U A36C C49G A70U,0.534
23,U8C A15C C34U A37G A40U,≤ 0.5
24,U8C C11G A15C A70C,≤ 0.5

row,Variant,yeast fitness
1,U8C C24G G25A A43G,≤ 0.5
2,U8C C30G C31G U64G C66U,≤ 0.5
3,U8C C24G U26C,≤ 0.5
4,U8C G25C C29G,≤ 0.5
5,U8C C46G,1.04
6,U8C C31G,0.81
7,U8A U28A C33A A36U,0.541
8,U8C C22G A37G C60A A70G,≤ 0.5
9,U8C G17C A42G C61A,≤ 0.5
10,U8C G25C C49A,0.515
11,U8C G12C U26G,≤ 0.5
12,U8C A15G G50A,0.674
13,U8C C29U G56C,0.538
14,U8C G17A G50A A69C,≤ 0.5
15,U8A U26A C29A C62U,0.537
16,U8C A15G G25A C49U A65U,≤ 0.5
17,U8C C30G C33G A70U,0.571
18,U8C A20G C27U C30U A42G C60A,0.711
19,U8C A15C A20U,0.544
20,U8C A21U U32A C55G U59C,≤ 0.5
21,U8C G9A C22G U32G C49G,≤ 0.5
22,U8C A20C G38A U53A,≤ 0.5
23,U8C G68U,0.857
